Experiments:
[1] = AUC in rat at 10 mg/kg, po; format: ADME, organism-based; set-up: dose 10 mg/kg, route oral; conditions: plasma
[2] = molecular target: T1, PXR (nuclear receptor subfamily 1 group I member 2) (Homo sapiens, UniProt O75469); experiment: Activation of PXR (unknown origin) at 10 uM; format: ADME; conditions: read-out: FC
T1 sequence (O75469 whole entry): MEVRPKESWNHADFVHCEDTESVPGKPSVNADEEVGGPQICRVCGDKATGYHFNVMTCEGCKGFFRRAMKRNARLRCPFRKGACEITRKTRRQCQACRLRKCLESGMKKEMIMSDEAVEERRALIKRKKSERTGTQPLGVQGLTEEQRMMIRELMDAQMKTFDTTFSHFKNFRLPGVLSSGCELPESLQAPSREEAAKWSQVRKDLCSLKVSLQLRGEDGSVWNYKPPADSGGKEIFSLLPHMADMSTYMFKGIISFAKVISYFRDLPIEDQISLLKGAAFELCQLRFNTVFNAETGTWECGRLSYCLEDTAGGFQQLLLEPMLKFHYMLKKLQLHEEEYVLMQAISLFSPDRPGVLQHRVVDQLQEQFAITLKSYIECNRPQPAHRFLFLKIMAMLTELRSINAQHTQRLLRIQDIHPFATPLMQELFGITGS

Mus musculus [3] = experiment: Reduction of postprandial plasma triglyceride level in C57BL/6J mouse at 3 mg/kg, po administered 15 mins prior to corn oil bolus challenge measured after 2 hrs relative to vehicle-treated control; format: functional; set-up: scale not given: the % may be the effect or the level left
Method in brief: (§1)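 Vehicle is 20% hydroxypropyl-β-cyclodextrin; compound or vehicle is given 15 min before time 0. Mice receive a 0.25 mL corn oil bolus at time 0. Terminal blood is taken by heart puncture at 120 min. Plasma TG is measured by an enzymatic colorimetric kit with absorbance read at 600 nm. Values are the mean ± SEM from eight studies, as % reduction versus vehicle.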

[4] = molecular target: T2, Sterol O-acyltransferase 2 (Homo sapiens, UniProt O75908); experiment: Inhibition of human ACAT2
T2 sequence (O75908 whole entry): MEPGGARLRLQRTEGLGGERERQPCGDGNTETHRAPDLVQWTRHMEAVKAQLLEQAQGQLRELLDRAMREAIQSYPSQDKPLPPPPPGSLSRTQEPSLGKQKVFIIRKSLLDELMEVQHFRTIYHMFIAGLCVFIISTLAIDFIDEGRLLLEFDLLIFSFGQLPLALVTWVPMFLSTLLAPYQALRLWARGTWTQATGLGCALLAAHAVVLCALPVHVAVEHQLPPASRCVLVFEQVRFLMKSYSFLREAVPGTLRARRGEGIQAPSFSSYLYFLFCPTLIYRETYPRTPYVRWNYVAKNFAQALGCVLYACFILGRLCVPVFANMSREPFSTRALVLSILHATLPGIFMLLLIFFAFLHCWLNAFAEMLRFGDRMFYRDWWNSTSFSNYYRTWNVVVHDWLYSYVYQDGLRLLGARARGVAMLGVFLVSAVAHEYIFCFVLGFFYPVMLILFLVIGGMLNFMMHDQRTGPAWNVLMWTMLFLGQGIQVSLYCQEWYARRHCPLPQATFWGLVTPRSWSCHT
Method in brief: (§2)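 IC50 values are the average of at least two independent determinations.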

Mus musculus [5] = experiment: Reduction of postprandial plasma triglyceride level in C57BL/6J mouse at 1 mg/kg, po administered 15 mins prior to corn oil bolus challenge measured after 2 hrs relative to vehicle-treated control; format: functional; set-up: scale not given: the % may be the effect or the level left; method in brief: as §1
Cytochrome P450 1A1 = molecular target: T3, Cytochrome P450 1A1 (Homo sapiens, UniProt P04798); experiment: Induction of CYP1A1 (unknown origin); format: ADME
T3 sequence (P04798 whole entry): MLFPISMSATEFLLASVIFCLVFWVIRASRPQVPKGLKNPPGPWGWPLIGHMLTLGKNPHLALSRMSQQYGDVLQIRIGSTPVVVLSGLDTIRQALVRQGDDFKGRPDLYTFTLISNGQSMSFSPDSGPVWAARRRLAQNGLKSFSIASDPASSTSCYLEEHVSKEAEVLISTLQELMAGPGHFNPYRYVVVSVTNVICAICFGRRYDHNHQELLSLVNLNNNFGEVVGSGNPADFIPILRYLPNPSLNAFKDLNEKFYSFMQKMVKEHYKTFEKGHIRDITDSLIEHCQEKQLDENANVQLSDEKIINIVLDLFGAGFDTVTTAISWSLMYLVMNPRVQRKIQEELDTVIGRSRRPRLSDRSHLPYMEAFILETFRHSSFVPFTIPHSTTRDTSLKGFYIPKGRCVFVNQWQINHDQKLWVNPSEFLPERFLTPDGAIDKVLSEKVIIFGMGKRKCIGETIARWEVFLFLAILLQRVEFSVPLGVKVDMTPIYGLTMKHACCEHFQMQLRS

[6] = molecular target: T4, Diacylglycerol O-acyltransferase 1 (Mus musculus, UniProt Q9Z2A7); experiment: Inhibition of mouse DGAT1; method in brief: as §2
T4 sequence (Q9Z2A7 whole entry): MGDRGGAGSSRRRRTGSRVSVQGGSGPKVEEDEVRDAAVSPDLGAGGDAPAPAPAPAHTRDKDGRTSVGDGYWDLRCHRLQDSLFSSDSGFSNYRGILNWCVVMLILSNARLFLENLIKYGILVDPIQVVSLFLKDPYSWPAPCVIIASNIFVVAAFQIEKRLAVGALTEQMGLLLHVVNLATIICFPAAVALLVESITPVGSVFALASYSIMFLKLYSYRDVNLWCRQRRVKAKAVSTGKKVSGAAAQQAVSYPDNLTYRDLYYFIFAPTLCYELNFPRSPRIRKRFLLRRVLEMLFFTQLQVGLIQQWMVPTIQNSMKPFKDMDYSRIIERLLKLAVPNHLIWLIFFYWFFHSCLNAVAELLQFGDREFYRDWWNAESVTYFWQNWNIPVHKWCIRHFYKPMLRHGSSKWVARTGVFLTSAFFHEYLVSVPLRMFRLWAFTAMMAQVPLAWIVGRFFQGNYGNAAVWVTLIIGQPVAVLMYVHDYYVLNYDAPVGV

Mus musculus [7] = experiment: Reduction of plasma triglyceride level in C57BL/6J mouse at 3 mg/kg, po administered 15 mins prior to corn oil bolus challenge measured after 12 hrs relative to vehicle-treated control; format: functional; set-up: scale not given: the % may be the effect or the level left

AUC [1]: 79 µM·h | fold induction at 10 µM [2]: 1.4 | IC50 [4]: 1100 nM | Activity (Cytochrome P450 1A1): Active | IC50 [6]: 10 nM
Structure (SMILES): Cc1cc(C(=O)Nc2ccccc2)c2ccc(-c3ccc([C@H]4CC[C@H](CC(=O)O)CC4)cc3)cc2n1
Activity (Mus musculus [3]): -100% | Activity (Mus musculus [5]): -94% | Activity (Mus musculus [7]): -79%
